The values that follow come from ChEMBL document CHEMBL1799953, “Backbone cyclic peptide inhibitors of protein kinase B (PKB/Akt)” (J Med Chem, 2011).

pIC50: −log10 of the molar value. *1 amine or outer side, *2 acyl side, *3 side chain or, on linkers, in order; H or OH if unused. Where a SMILES comes first, the peptide text is derived from it. Bridges are numbered along the chain shown (N, C = ends). [ ]: non-standard residue; d: D form. N(6-aminohexyl)Gly = O=C(CN(CCCCCCN[*:3])[*:1])[*:2]; NGly(3-aminopropyl) = O=C(CN(CCCN[*:3])[*:1])[*:2]; N(2-Aminoethyl)Gly = O=C(CN(CCN[*:3])[*:1])[*:2]; Heptanedioyl = O=C(CCCCCC(=O)[*:2])[*:1]; Adipoyl = O=C(CCCCC(=O)[*:2])[*:1]; Glutaryl = O=C(CCCC(=O)[*:2])[*:1]; Suc = O=C(CCC(=O)[*:2])[*:1]; hLeu = CC(C)CC[C@H](N)C(=O)O; Nva = CCC[C@H](N)C(=O)O; Dap = NC[C@H](N)C(=O)O; CO = O=C([*:1])[*:2]; Nlys = NCCCCNCC(=O)O

Usually inhibition stands for the percentage by which the read-out fell short of the control. For orientation: pIC50 means the IC50 on a negative log10 scale, so that one unit is a factor of ten.

T1 sequence (P31749 whole entry): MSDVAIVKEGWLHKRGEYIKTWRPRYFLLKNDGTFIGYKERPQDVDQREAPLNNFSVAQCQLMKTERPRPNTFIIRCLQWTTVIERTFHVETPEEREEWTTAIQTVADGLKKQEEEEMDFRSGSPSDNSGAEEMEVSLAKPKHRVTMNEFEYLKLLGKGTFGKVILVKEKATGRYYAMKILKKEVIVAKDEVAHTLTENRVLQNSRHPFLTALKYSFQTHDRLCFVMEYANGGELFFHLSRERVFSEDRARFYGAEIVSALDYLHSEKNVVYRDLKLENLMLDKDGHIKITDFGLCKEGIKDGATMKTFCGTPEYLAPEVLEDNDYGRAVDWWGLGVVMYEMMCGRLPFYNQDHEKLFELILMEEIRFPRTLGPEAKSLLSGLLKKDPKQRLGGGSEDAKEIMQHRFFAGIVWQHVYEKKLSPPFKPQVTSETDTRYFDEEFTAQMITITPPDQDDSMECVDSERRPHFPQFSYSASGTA

For one assay, the target named is T1, RAC-alpha serine/threonine-protein kinase (Homo sapiens, UniProt P31749). Put plainly: Inhibition of Akt using RPRTSSF peptide and [gamma32]ATP at 5 uM by cell-free radioactive assay relative to control. The gist of the method:
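Cell-free 32P kinase assay: HisΔPHPKBEEEFlag (0.005 units, one-step Ni-NTA partial purification), 50 mM Hepes pH 7.4, 0.1 mM EGTA, 0.1% 2-mercaptoethanol, 10 mM magnesium acetate, 3 μM RPRTSSF substrate, 10 μM [γ32P]ATP (1 μCi/well). Inhibitor at 5 μM. Activity loss expressed as percent of uninhibited reaction.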
As for `CCC[C@@H]1NC(=O)[C@H](CCCNC(=N)N)NC(=O)CN(C(=O)[C@@H](N)CCCNC(=N)N)CCNC(=O)NCCCCCCN(CC(N)=O)C(=O)[C@H](CCC(C)C)NC(=O)[C@H](CN)NC(=O)[C@H](Cc2ccc(O)cc2)NC1=O` (H-R[N(2-Aminoethyl)Gly]R[Nva]Y[Dap][hLeu][N(6-aminohexyl)Gly]-NH2; linker 2-8 via CO), the inhibition was 100%. For `CCC[C@@H]1NC(=O)[C@H](CCCNC(=N)N)NC(=O)CN(C(=O)[C@@H](N)CCCNC(=N)N)CCNC(=O)NCCCN(CC(N)=O)C(=O)[C@H](CCC(C)C)NC(=O)[C@H](CN)NC(=O)[C@H](Cc2ccc(O)cc2)NC1=O` (H-R[N(2-Aminoethyl)Gly]R[Nva]Y[Dap][hLeu][NGly(3-aminopropyl)]-NH2; linker 2-8 via CO), the inhibition was 98%.

`CCC[C@@H]1NC(=O)[C@H](CCCNC(=N)N)NC(=O)CN(C(=O)[C@@H](N)CCCNC(=N)N)CCCCCCNC(=O)NCCCN(CC(N)=O)C(=O)[C@H](CCC(C)C)NC(=O)[C@H](CN)NC(=O)[C@H](Cc2ccc(O)cc2)NC1=O` (H-R[N(6-aminohexyl)Gly]R[Nva]Y[Dap][hLeu][NGly(3-aminopropyl)]-NH2; linker 2-8 via CO): the inhibition amounted to 100%. Same read-out and setting: under `CCC[C@@H]1NC(=O)[C@H](CCCNC(=N)N)NC(=O)CN(C(=O)[C@@H](N)CCCNC(=N)N)CCCNC(=O)NCCCCCCN(CC(N)=O)C(=O)[C@H](CCC(C)C)NC(=O)[C@H](CN)NC(=O)[C@H](Cc2ccc(O)cc2)NC1=O` (H-R[NGly(3-aminopropyl)]R[Nva]Y[Dap][hLeu][N(6-aminohexyl)Gly]-NH2; linker 2-8 via CO) stands 100%. For the compound `CCC[C@@H]1NC(=O)[C@H](CCCNC(=N)N)NC(=O)CN(C(=O)[C@@H](N)CCCNC(=N)N)CCCCNC(=O)NCCCCN(CC(N)=O)C(=O)[C@H](CCC(C)C)NC(=O)[C@H](CN)NC(=O)[C@H](Cc2ccc(O)cc2)NC1=O` (H-R[Nlys]R[Nva]Y[Dap][hLeu][Nlys]-NH2; linker 2-8 via CO), the inhibition was 100%. Same read-out and setting: the value for `CCC[C@@H]1NC(=O)[C@H](CCCNC(=N)N)NC(=O)[C@@H]2CCCN2C(=O)[C@H](CCCNC(=N)N)NC(=O)CCCCC(=O)NCCCCCCN(CC(N)=O)C(=O)[C@H](CCC(C)C)NC(=O)[C@H](CN)NC(=O)[C@H](Cc2ccc(O)cc2)NC1=O` (RPR[Nva]Y[Dap][hLeu][N(6-aminohexyl)Gly]-NH2; linker N-8 via Adipoyl) was 30%; that for `CCC[C@@H]1NC(=O)[C@H](CCCNC(=N)N)NC(=O)[C@@H]2CCCN2C(=O)[C@H](CCCNC(=N)N)NC(=O)CCCC(=O)NCCCCCCN(CC(N)=O)C(=O)[C@H](CCC(C)C)NC(=O)[C@H](CN)NC(=O)[C@H](Cc2ccc(O)cc2)NC1=O` (RPR[Nva]Y[Dap][hLeu][N(6-aminohexyl)Gly]-NH2; linker N-8 via Glutaryl) was 32%. As to `CCC[C@@H]1NC(=O)[C@H](CCCNC(=N)N)NC(=O)[C@@H]2CCCN2C(=O)[C@H](CCCNC(=N)N)NC(=O)CCCCCC(=O)NCCCCCCN(CC(N)=O)C(=O)[C@H](CCC(C)C)NC(=O)[C@H](CN)NC(=O)[C@H](Cc2ccc(O)cc2)NC1=O` (RPR[Nva]Y[Dap][hLeu][N(6-aminohexyl)Gly]-NH2; linker N-8 via Heptanedioyl), the inhibition is 30%.

As to `CCC[C@@H]1NC(=O)[C@H](CCCNC(=N)N)NC(=O)[C@@H]2CCCN2C(=O)[C@H](CCCNC(=N)N)NC(=O)CCC(=O)NCCCCCCN(CC(N)=O)C(=O)[C@H](CCC(C)C)NC(=O)[C@H](CN)NC(=O)[C@H](Cc2ccc(O)cc2)NC1=O` (RPR[Nva]Y[Dap][hLeu][N(6-aminohexyl)Gly]-NH2; linker N-8 via Suc), the inhibition worked out at 25%. On the same count and under the same terms, the value for `CCC[C@@H]1NC(=O)[C@H](CCCNC(=N)N)NC(=O)[C@@H]2CCCN2C(=O)[C@H](CCCNC(=N)N)NC(=O)CCCCC(=O)NCCCCN(CC(N)=O)C(=O)[C@H](CCC(C)C)NC(=O)[C@H](CN)NC(=O)[C@H](Cc2ccc(O)cc2)NC1=O` (RPR[Nva]Y[Dap][hLeu][Nlys]-NH2; linker N-8 via Adipoyl) was 18%. For the compound `CCC[C@@H]1NC(=O)[C@H](CCCNC(=N)N)NC(=O)[C@@H]2CCCN2C(=O)[C@H](CCCNC(=N)N)NC(=O)CCCC(=O)NCCCCN(CC(N)=O)C(=O)[C@H](CCC(C)C)NC(=O)[C@H](CN)NC(=O)[C@H](Cc2ccc(O)cc2)NC1=O` (RPR[Nva]Y[Dap][hLeu][Nlys]-NH2; linker N-8 via Glutaryl), the inhibition is 14%.

With `CCC[C@@H]1NC(=O)[C@H](CCCNC(=N)N)NC(=O)[C@@H]2CCCN2C(=O)[C@H](CCCNC(=N)N)NC(=O)CCCCCC(=O)NCCCCN(CC(N)=O)C(=O)[C@H](CCC(C)C)NC(=O)[C@H](CN)NC(=O)[C@H](Cc2ccc(O)cc2)NC1=O` (RPR[Nva]Y[Dap][hLeu][Nlys]-NH2; linker N-8 via Heptanedioyl), the inhibition was determined as 16%.

Another assay deals with T1, RAC-alpha serine/threonine-protein kinase. Put plainly: Inhibition of Akt using RPRTSSF peptide and [gamma32]ATP by cell-free radioactive assay. In outline:
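Same reaction: HisΔPHPKBEEEFlag (0.005 units), 50 mM Hepes pH 7.4, 0.1 mM EGTA, 0.1% 2-mercaptoethanol, 10 mM magnesium acetate, 3 μM RPRTSSF, 10 μM [γ32P]ATP. Peptide stock concentration determined by UV spectrophotometry; reference peptide run in every assay.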
Consider `CCC[C@@H]1NC(=O)[C@H](CCCNC(=N)N)NC(=O)CN(C(=O)[C@@H](N)CCCNC(=N)N)CCNC(=O)NCCCCCCN(CC(N)=O)C(=O)[C@H](CCC(C)C)NC(=O)[C@H](CN)NC(=O)[C@H](Cc2ccc(O)cc2)NC1=O` (H-R[N(2-Aminoethyl)Gly]R[Nva]Y[Dap][hLeu][N(6-aminohexyl)Gly]-NH2; linker 2-8 via CO), for which the pIC50 was 6.54. `CCC[C@@H]1NC(=O)[C@H](CCCNC(=N)N)NC(=O)CN(C(=O)[C@@H](N)CCCNC(=N)N)CCNC(=O)NCCCN(CC(N)=O)C(=O)[C@H](CCC(C)C)NC(=O)[C@H](CN)NC(=O)[C@H](Cc2ccc(O)cc2)NC1=O` (H-R[N(2-Aminoethyl)Gly]R[Nva]Y[Dap][hLeu][NGly(3-aminopropyl)]-NH2; linker 2-8 via CO): the negative-log IC50 (pIC50) was 6.04. On the same count and under the same terms, the value for `CCC[C@@H]1NC(=O)[C@H](CCCNC(=N)N)NC(=O)CN(C(=O)[C@@H](N)CCCNC(=N)N)CCCCCCNC(=O)NCCCN(CC(N)=O)C(=O)[C@H](CCC(C)C)NC(=O)[C@H](CN)NC(=O)[C@H](Cc2ccc(O)cc2)NC1=O` (H-R[N(6-aminohexyl)Gly]R[Nva]Y[Dap][hLeu][NGly(3-aminopropyl)]-NH2; linker 2-8 via CO) was 6.80; that for `CCC[C@@H]1NC(=O)[C@H](CCCNC(=N)N)NC(=O)CN(C(=O)[C@@H](N)CCCNC(=N)N)CCCNC(=O)NCCCCCCN(CC(N)=O)C(=O)[C@H](CCC(C)C)NC(=O)[C@H](CN)NC(=O)[C@H](Cc2ccc(O)cc2)NC1=O` (H-R[NGly(3-aminopropyl)]R[Nva]Y[Dap][hLeu][N(6-aminohexyl)Gly]-NH2; linker 2-8 via CO) was 6.49. Turning to `CCC[C@@H]1NC(=O)[C@H](CCCNC(=N)N)NC(=O)CN(C(=O)[C@@H](N)CCCNC(=N)N)CCCCNC(=O)NCCCCN(CC(N)=O)C(=O)[C@H](CCC(C)C)NC(=O)[C@H](CN)NC(=O)[C@H](Cc2ccc(O)cc2)NC1=O` (H-R[Nlys]R[Nva]Y[Dap][hLeu][Nlys]-NH2; linker 2-8 via CO), the pIC50 is 6.77.
